Reference: ChEMBL document CHEMBL4834419 (J Med Chem, 2021)
In brackets after ≈: the same amount, converted by molar mass. Activity calls are given as the source filed them. The calls are words filed in the database; no cut-off is given here.

Experiments:
[1] = target: T1, Nuclear receptor subfamily 1 group I member 3 (Homo sapiens, UniProt Q14994); experiment: Agonist activity against human CAR in human HEK293T cells co-expressing pFR/pRL-Luc assessed as receptor activation at 10 uM incubated for 14 to 16 hrs by hybrid reporter gene assay relative to bexarotene; format: cell-based; settings: time 14-16 hrs
T1 sequence (Q14994 whole entry): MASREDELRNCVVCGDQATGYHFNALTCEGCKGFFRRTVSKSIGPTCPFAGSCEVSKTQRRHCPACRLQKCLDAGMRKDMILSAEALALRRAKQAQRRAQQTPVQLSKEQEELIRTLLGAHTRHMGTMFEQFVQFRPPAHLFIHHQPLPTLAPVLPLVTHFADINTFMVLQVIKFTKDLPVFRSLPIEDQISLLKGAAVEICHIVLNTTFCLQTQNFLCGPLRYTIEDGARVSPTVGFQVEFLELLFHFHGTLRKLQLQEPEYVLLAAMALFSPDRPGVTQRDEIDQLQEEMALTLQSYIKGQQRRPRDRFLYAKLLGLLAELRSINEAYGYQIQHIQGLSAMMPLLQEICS
Summary of the method: (§1)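 Gal4 hybrid reporter assay in HEK293T cells, seeded 24 h before transfection (Lipofectamine LTX, Opti-MEM) with pFR-Luc, pRL-SV40 and pFA-CMV plasmid carrying the hinge region and LBD of the human receptor. After 5 h, compound added in 0.1% DMSO, with 0.1% DMSO alone as untreated control. Dual-Glo luciferase read after 14−16 h; firefly/renilla normalized; duplicates, ≥2 independent experiments.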

[2] = target: T2, Retinoic acid receptor RXR-gamma (Homo sapiens, UniProt P48443); experiment: Agonist activity at human RXRgamma transfected in human HEK293T cells co-expressing pFR/pRL-Luc incubated for 14 to 16 hrs by hybrid reporter gene assay; format: cell-based
T2 sequence (P48443 whole entry): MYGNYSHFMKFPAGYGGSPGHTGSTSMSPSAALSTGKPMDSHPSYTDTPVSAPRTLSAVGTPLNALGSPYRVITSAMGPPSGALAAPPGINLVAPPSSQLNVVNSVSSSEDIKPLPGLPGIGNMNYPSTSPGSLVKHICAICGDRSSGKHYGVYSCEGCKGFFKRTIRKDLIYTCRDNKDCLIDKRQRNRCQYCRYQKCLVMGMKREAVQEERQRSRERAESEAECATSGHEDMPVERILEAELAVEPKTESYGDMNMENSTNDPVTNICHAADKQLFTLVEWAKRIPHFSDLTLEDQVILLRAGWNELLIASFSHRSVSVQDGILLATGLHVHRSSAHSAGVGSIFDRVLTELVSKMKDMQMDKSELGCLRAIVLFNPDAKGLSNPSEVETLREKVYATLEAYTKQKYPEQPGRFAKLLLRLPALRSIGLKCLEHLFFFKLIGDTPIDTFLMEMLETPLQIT

HepG2 [3] = experiment: Cytotoxicity against human HepG2 cells assessed as reduction in cell viability up to 100 uM incubated for 48 hrs by WST-1 assay; format: cell-based; settings: hepg2, 48 h
Summary of the method: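 HepG2 cells were seeded at 3 × 10⁴/well and grown 24 h. Medium was then switched to DMEM with 1% FCS containing compound in 0.1% DMSO; 0.1% DMSO alone was the negative control. After 48 h, WST-1 was added and absorbance read at 450/620 nm after 45 min. Four experiments in duplicate.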

[4] = target: T3, Retinoic acid receptor RXR-alpha (Homo sapiens, UniProt P19793); experiment: (§2) Agonist activity at human RXRalpha transfected in human HEK293T cells co-expressing pFR/pRL-Luc incubated for 14 to 16 hrs by hybrid reporter gene assay; format: cell-based
T3 sequence (P19793 whole entry): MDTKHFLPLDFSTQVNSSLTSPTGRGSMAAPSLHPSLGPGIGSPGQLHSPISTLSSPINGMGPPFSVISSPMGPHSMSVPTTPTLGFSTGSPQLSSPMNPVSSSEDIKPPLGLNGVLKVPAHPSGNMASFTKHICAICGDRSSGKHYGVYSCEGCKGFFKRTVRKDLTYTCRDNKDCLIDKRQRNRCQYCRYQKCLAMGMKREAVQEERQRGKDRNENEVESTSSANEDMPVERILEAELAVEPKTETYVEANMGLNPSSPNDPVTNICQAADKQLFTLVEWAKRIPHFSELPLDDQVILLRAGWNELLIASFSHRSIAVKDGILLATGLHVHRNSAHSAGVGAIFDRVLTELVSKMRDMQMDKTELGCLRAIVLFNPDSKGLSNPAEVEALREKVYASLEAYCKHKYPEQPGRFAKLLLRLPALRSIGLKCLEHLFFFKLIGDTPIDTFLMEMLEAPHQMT

[5] = Plasma concentration in mouse at 10 mg/kg, po measure after 3 hrs; format: ADME, organism-based
Summary of the method: (§3)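 Mice, n = 3, received a single oral dose of 10 mg/kg in water with 1% hydroxypropyl methylcellulose/Tween 80 (99:1). Tail-vein blood was drawn at 30 and 60 min and tissue collected at 3 h. Compound was quantified by LC−MS and PK derived by noncompartmental analysis.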

[6] = Metabolic stability in Sprague-Dawley rat liver microsomes assessed as compound degradation at 10 uM incubated for 60 min by HPLC analysis; format: ADME; settings: 1 h
Summary of the method: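 Compound at 10 μM final in 0.1 M phosphate, pH 7.4, was preincubated 5 min at 37 °C with an NADPH-regenerating system. Sprague-Dawley rat liver microsomes were then added. Reactions were stopped with ice-cold methanol at 0, 15, 30 and 60 min and remaining compound quantified by HPLC against an external calibration. Controls: no NADPH, heat-inactivated microsomes. Three independent experiments.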

[7] = Half life in mouse at 10 mg/kg, po; format: ADME, organism-based; settings: in vivo; summary of the method: as §3
[8] = Cmax in mouse at 10 mg/kg, po; format: ADME, organism-based; design: route oral, dose 10 mg/kg; settings: in vivo; summary of the method: as §3
[9] = Aqueous solubility of compound in pH 8 phosphate buffer incubated for 1 hr by HPLC analysis; format: physicochemical
Summary of the method: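 Solubility was measured with 3 mg compound in 2 mL 0.1 M phosphate buffer, pH 8, shaken 1 h at 37 °C. The mixture was pressed through a Uniprep filter and the dissolved compound in the filtrate quantified by HPLC against an external calibration; three independent experiments.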

[10] = target: T4, Retinoic acid receptor RXR-beta (Homo sapiens) (UniProt P28702); experiment: Agonist activity at human RXRbeta transfected in human HEK293T cells co-expressing pFR/pRL-Luc at 30 uM incubated for 14 to 16 hrs by hybrid reporter gene assay; format: cell-based; settings: time 14-16 hrs; summary of the method: as §1
T4 sequence (whole entry): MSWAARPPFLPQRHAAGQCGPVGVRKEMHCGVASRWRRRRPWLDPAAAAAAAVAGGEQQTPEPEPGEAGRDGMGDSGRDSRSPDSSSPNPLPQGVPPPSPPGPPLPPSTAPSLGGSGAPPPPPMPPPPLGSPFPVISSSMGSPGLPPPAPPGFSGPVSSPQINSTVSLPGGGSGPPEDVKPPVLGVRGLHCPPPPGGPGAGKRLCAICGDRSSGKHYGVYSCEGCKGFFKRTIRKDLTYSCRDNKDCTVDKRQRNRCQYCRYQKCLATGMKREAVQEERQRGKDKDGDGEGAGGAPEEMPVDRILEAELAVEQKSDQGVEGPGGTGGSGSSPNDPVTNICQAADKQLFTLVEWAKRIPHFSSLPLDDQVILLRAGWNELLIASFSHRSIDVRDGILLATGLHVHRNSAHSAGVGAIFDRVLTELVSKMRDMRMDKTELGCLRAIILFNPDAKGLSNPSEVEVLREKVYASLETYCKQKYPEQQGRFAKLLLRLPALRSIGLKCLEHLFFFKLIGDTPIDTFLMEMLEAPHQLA

[11] = target: T5, Retinoic acid receptor RXR-gamma (Homo sapiens) (UniProt P48443); experiment: Agonist activity at human RXRgamma transfected in human HEK293T cells co-expressing pFR/pRL-Luc at 30 uM incubated for 14 to 16 hrs by hybrid reporter gene assay; format: cell-based; settings: time 14-16 hrs; summary of the method: as §1
T5 sequence (whole entry): T2 sequence (P48443 whole entry)

[12] = target: T6, Retinoic acid receptor RXR-alpha (Homo sapiens) (UniProt P19793); experiment: as §2; format: cell-based; settings: time 14-16 hrs
T6 sequence (whole entry): T3 sequence (P19793 whole entry)

[13] = target: T6, Retinoic acid receptor RXR-alpha (Homo sapiens); experiment: Agonist activity at human RXRalpha transfected in human HEK293T cells co-expressing pFR/pRL-Luc at 30 uM incubated for 14 to 16 hrs by hybrid reporter gene assay; format: cell-based; settings: time 14-16 hrs; summary of the method: as §1
[14] = target: T4, Retinoic acid receptor RXR-beta (Homo sapiens); experiment: Agonist activity at human RXRbeta transfected in human HEK293T cells co-expressing pFR/pRL-Luc incubated for 14 to 16 hrs by hybrid reporter gene assay; format: cell-based; settings: time 14-16 hrs
[15] = Half life in po dosed rat; format: ADME, organism-based; settings: in vivo
HepG2 [16] = experiment: Cytotoxicity against human HepG2 cells assessed as reduction in cell viability incubated for 48 hrs by WST-1 assay; settings: HepG2, 48 h
[17] = Cmax in po dosed rat; format: ADME, organism-based; design: route oral; settings: in vivo

O=C(O)CCc1cc(-c2cc(Cl)cc(Cl)c2)n(-c2ccc(Cl)cc2)n1
Activity [1]: 15%
EC50 [2]: 1500 nM
Activity (HepG2 [3]): Non-Toxic
EC50 [4]: 300 nM
concentration at 3 h [5]: 35000 ng/mL
Stabilty [6]: Stable

O=C(O)CCc1nc(-c2ccccc2)c(-c2cc(C(F)(F)F)cc(C(F)(F)F)c2)o1
Activity [1]: 4%
EC50 [2]: 50 nM
Activity (HepG2 [3]): Non-Toxic
half-life [7]: > 3 h
Cmax [8]: 33000 ng/mL
EC50 [4]: 50 nM
Stabilty [6]: Stable
solubility at 1 h ([9]; phosphate buffer, pH 8): 146 µg/mL (≈ 340 µM)

CN(C)c1cccc(-c2oc(CCC(=O)O)nc2-c2ccccc2)c1
Activity [10]: inactive
Activity [11]: inactive
Activity [12]: inactive
Activity [13]: inactive
Activity [14]: inactive

C=C(c1ccc(C(=O)O)cc1)c1cc2c(cc1C)C(C)(C)CCC2(C)C [BEXAROTENE]
half-life [15]: 1.2 h
IC50 (HepG2 [16]): 20000 nM
solubility ([9]; buffer, pH 8, 1 h): 0.3 µg/mL (≈ 0.861 µM)
Cmax [17]: 600 ng/mL
